According to ChEMBL document CHEMBL1151311, “A novel antiprotozoal aminosteroid from Saracha punctata” (J Nat Prod, 1998):
pIC50: −log10 of the molar value.

Key:
Trypanosoma cruzi [1] = assay: Trypanocidal activity against Trypanosoma cruzi Tulahuen epimastigotes at 20 ug/ml after 48 hrs relative to control; type: functional; conditions: Tuluhuen
Procedure, shortened: (§1)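 T. cruzi epimastigotes in LIT medium with 10% FCS at 28 °C (inoculum 10^6 cells/mL) were exposed to compound (final DMSO <0.5%) for 48 h. Parasites were counted in a hemocytometer and compared with extract-free controls, in triplicate.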

Trypanosoma cruzi [2] = assay: Trypanocidal activity against Trypanosoma cruzi Tulahuen epimastigotes at 10 ug/ml after 48 hrs relative to control; type: functional; conditions: Tuluhuen; procedure, shortened: as §1
Trypanosoma cruzi [3] = assay: Trypanocidal activity against Trypanosoma cruzi Tulahuen epimastigotes at 5 ug/ml after 48 hrs relative to control; type: functional; conditions: Tuluhuen; procedure, shortened: as §1
Trypanosoma cruzi [4] = assay: Trypanocidal activity against Trypanosoma cruzi Tulahuen epimastigotes at 2.5 ug/ml after 48 hrs relative to control; type: functional; conditions: Tuluhuen; procedure, shortened: as §1
Leishmania braziliensis [5] = assay: Antileishmanial activity against Leishmania braziliensis MHOM/BR/75/M2903 promastigotes at 20 ug/ml after 72 hrs relative to control; type: functional; conditions: MHOM/BR/75/M2903, 72 h
Procedure, shortened: (§2)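 Promastigotes, 50 000 per well, were exposed to compound in liquid medium (final DMSO <0.1%) at 27 °C for 72 h. Growth was judged by inverted-phase microscopy of a culture drop against extract-free controls. Assays were run in triplicate.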

Leishmania braziliensis [6] = assay: Antileishmanial activity against Leishmania braziliensis MHOM/BR/75/M2903 promastigotes at 10 ug/ml after 72 hrs relative to control; type: functional; conditions: MHOM/BR/75/M2903, 72 h; procedure, shortened: as §2
Leishmania braziliensis [7] = assay: Antileishmanial activity against Leishmania braziliensis MHOM/BR/75/M2903 promastigotes at 5 ug/ml after 72 hrs relative to control; type: functional; conditions: MHOM/BR/75/M2903, 72 h; procedure, shortened: as §2
Leishmania braziliensis [8] = assay: Antileishmanial activity against Leishmania braziliensis MHOM/BR/75/M2903 promastigotes at 2.5 ug/ml after 72 hrs relative to control; type: functional; conditions: MHOM/BR/75/M2903, 72 h; procedure, shortened: as §2
Leishmania chagasi [9] = assay: Antileishmanial activity against Leishmania donovani chagasi PP75 at 20 ug/ml; type: functional
Leishmania chagasi [10] = assay: Antileishmanial activity against Leishmania donovani chagasi PP75 at 10 ug/ml; type: functional
Leishmania chagasi [11] = assay: Antileishmanial activity against Leishmania donovani chagasi PP75 at 5 ug/ml; type: functional
Leishmania chagasi [12] = assay: Antileishmanial activity against Leishmania donovani chagasi PP75 at 2.5 ug/ml; type: functional
[13] = Cytotoxicity against BALB/c mouse peritoneal macrophages assessed as survival at 20 ug/ml; type: cell-based, Macrophage; conditions: read-out: Activity
[14] = Cytotoxicity against BALB/c mouse peritoneal macrophages assessed as survival at 10 ug/ml; type: cell-based, Macrophage; conditions: read-out: Activity
[15] = Cytotoxicity against BALB/c mouse peritoneal macrophages assessed as survival at 5 ug/ml; type: cell-based, Macrophage; conditions: read-out: Activity
Plasmodium falciparum [16] = assay: Antimalarial activity against chloroquine-sensitive Plasmodium falciparum 2087 after 24 hrs; type: functional, organism-based
Procedure, shortened: (§3)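 P. falciparum strains 2087 and INDO kept in human erythrocytes. Samples were dissolved with DMSO (≤0.1% in dilutions) in RPMI 1640 and tested in triplicate with O+ red cells at 5% hematocrit and 1% parasitemia. Plates were incubated 24 h at 37 °C by candle-jar, then 48 h more with daily medium change. Parasitemia was counted by day-3 smear; IC50 came from linear regression of % inhibition versus control.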

Plasmodium falciparum [17] = assay: Antimalarial activity against chloroquine-resistant Plasmodium falciparum Indo after 24 hrs; type: functional, organism-based; procedure, shortened: as §3
KB = assay: Cytotoxicity against human KB cells; type: cell-based
[18] = Selectivity index, ratio of IC50 for KB cells to IC50 for chloroquine -sensitive Plasmodium falciparum 2087; type: toxicity, cell-based; conditions: human, read-out: Ratio IC50
[19] = Selectivity index, ratio of IC50 for KB cells to IC50 for chloroquine-resistant Plasmodium falciparum INDO; type: toxicity, cell-based; conditions: human, read-out: Ratio IC50
Plasmodium berghei [20] = assay: Antiplasmodial activity as reduced parasitaemia in Plasmodium berghei NK65 infected mice (Mus musculus) at 32 mg/kg/day for 4 days; type: functional; parameters: scale not given: the % may be the effect or the level left
Procedure, shortened: (§4)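 Four-day suppressive test adapted from Peters: mice were inoculated with P. berghei NK 65 on day 1 and treated daily for four consecutive days. A blood smear was taken on day 5, and parasitemia was compared with infected untreated controls.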

Plasmodium berghei [21] = assay: Antiplasmodial activity as reduced parasitaemia in Plasmodium berghei NK65 infected mice (Mus musculus) at 16 mg/kg/day for 4 days; type: functional; parameters: scale not given: the % may be the effect or the level left; procedure, shortened: as §4
Plasmodium berghei [22] = assay: Antiplasmodial activity as reduced parasitaemia in Plasmodium berghei NK65 infected mice (Mus musculus) at 8 mg/kg/day for 4 days; type: functional; parameters: scale not given: the % may be the effect or the level left; procedure, shortened: as §4
Mus musculus [23] = assay: Toxicity in Plasmodium berghei NK65 infected mice (Mus musculus) at 16 mg/kg administered daily for 4 days; type: organism-based; parameters: dose 16 mg/kg; conditions: in vivo, 96 h
Procedure, shortened: (§5)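 Mice infected with P. berghei NK 65 on day 1 were dosed daily for four consecutive days in the four-day suppressive test. Lethality was recorded on day 4.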

Mus musculus [24] = assay: Toxicity in Plasmodium berghei NK65 infected mice (Mus musculus) at 8 mg/kg administered daily for 4 days; type: organism-based; parameters: dose 8 mg/kg; conditions: in vivo, 96 h; procedure, shortened: as §5
Leishmania amazonensis [25] = assay: Antileishmanial activity against Leishmania amazonensis MHOM/GF/84/CAY H-142 promastigotes at 5 ug/ml after 72 hrs relative to control
Leishmania amazonensis [26] = assay: Antileishmanial activity against Leishmania amazonensis MHOM/GF/84/CAY H-142 promastigotes at 20 ug/ml after 72 hrs relative to control
Leishmania amazonensis [27] = assay: Antileishmanial activity against Leishmania amazonensis MHOM/GF/84/CAY H-142 promastigotes at 10 ug/ml after 72 hrs relative to control
Leishmania amazonensis [28] = assay: Antileishmanial activity against Leishmania amazonensis MHOM/GF/84/CAY H-142 promastigotes at 2.5 ug/ml after 72 hrs relative to control

With `C[C@H]1CC[C@H]([C@@H](C)[C@H]2CC[C@H]3[C@@H]4CC=C5C[C@@H](N)CC[C@]5(C)[C@H]4CC[C@]23C)NC1` the inhibition at 20 µg/mL (Trypanosoma cruzi [1]) was 100%, the inhibition at 10 µg/mL (Trypanosoma cruzi [2]) was 50% and the inhibition at 5 µg/mL (Trypanosoma cruzi [3]) was 0%. For the same compound, the inhibition at 2.5 µg/mL (Trypanosoma cruzi [4]) was 0%, the inhibition at 20 µg/mL (Leishmania braziliensis [5]) was 100% and the inhibition at 10 µg/mL (Leishmania braziliensis [6]) was 100%. It also gave an inhibition at 5 µg/mL (Leishmania braziliensis [7]) of 50%, an inhibition at 2.5 µg/mL (Leishmania braziliensis [8]) of 0% and an inhibition at 20 µg/mL (Leishmania chagasi [9]) of 100%. For the same compound, the inhibition at 10 µg/mL (Leishmania chagasi [10]) was 100%, the inhibition at 5 µg/mL (Leishmania chagasi [11]) was 50% and the inhibition at 2.5 µg/mL (Leishmania chagasi [12]) was 0%. It also gave a viability at 20 ug/ml [13] of 0%, a viability at 10 ug/ml [14] of 0% and a viability at 5 ug/ml [15] of 0%. The pIC50 (Plasmodium falciparum [16]) was 7.60, the pIC50 (Plasmodium falciparum [17]) was 6.75 and the pIC50 (KB) was 4.30. It also gave a selectivity ratio [18] of 2000, a selectivity ratio [19] of 286 and an Activity (Plasmodium berghei [20]) of 69%. The Activity (Plasmodium berghei [21]) was 27%, the Activity (Plasmodium berghei [22]) was 16% and the Activity (Mus musculus [23]) was “Non-toxic”. The Activity (Mus musculus [24]) was “Non-toxic”, the inhibition at 5 µg/mL (Leishmania amazonensis [25]) was 50% and the inhibition at 20 µg/mL (Leishmania amazonensis [26]) was 100%. It also gave an inhibition at 10 µg/mL (Leishmania amazonensis [27]) of 100% and an inhibition at 2.5 µg/mL (Leishmania amazonensis [28]) of 0%.
`N=C(N)c1ccc(OCCCCCOc2ccc(C(=N)N)cc2)cc1` [PENTAMIDINE] gave an inhibition at 10 µg/mL (Trypanosoma cruzi [2]) of 100%, an inhibition at 10 µg/mL (Leishmania braziliensis [6]) of 100% and an inhibition at 10 µg/mL (Leishmania chagasi [10]) of 100%. The inhibition at 10 µg/mL (Leishmania amazonensis [27]) was 100%.
